From PubChem
CHRM4 PAM: potentiates acetylcholine response at human M4 receptor; actives 0.4% (n = 360,000); CHO-K1 hM4/Gqi5, Fluo-8 calcium fluorescence, ACh EC20; 0% = ACh EC20, 100% = maximal ACh; P08173; activation, % at 3 µM;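 active = activation above its plate's cutoff, the mean activation of sample wells plus 3 SD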
CHRM5 PAM: positive allosteric modulators of human muscarinic M5 receptor; CHO-K1 hM5, Fluo-8 calcium, ACh EC20 PAM; 0% = ACh EC20, 100% = ACh EC100; activation, % at 3 µM; actives 0.3% (n = 360,000);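 active = activation above the run cutoff, the mean activation of all test compounds plus 3 SD, cut at about 18% in these data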
Target sequence (P08912 whole entry, looked up): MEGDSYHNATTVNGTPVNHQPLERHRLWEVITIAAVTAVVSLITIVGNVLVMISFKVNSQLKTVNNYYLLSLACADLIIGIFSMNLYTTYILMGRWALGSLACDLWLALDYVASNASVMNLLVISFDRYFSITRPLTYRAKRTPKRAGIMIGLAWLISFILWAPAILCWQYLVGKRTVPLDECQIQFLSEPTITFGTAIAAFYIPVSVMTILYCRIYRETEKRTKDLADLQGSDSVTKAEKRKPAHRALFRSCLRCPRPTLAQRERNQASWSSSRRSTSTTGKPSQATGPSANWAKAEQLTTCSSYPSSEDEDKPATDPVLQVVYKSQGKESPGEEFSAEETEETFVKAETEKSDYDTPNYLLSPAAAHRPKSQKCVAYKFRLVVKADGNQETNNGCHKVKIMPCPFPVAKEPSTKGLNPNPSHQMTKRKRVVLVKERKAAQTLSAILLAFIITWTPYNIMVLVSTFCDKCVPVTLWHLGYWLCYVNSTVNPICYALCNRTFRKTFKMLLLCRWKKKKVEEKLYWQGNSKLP
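Assay system: CHO-K1 hM5 cells / Incubation: Fluo-8 loading 80 min at 37 °C plus 30 min room temperature / Technique: Fluo-8 calcium dye fluorescence, kinetic read / Repeats: single replicate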
M5 antag: blocks acetylcholine activation of human M5 receptor. P08912. CHO-hM5 cells, Fluo-8 calcium fluorescence, ACh EC80. inhibition, % at 3 µM. actives 0.59% (n = 360,000). AID 624040;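 active = inhibition above a per-plate cutoff, the mean of that plate's test compounds plus 3 SD, cut at about 27% in these data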;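 note: 0% = acetylcholine EC80 with DMSO and 100% = DMSO without agonist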
CHRM5 agonist: CHRM5 agonism in calcium assay; P08912; CHO-K1 hM5 cells, Fluo-8 calcium fluorescence; 0% DMSO wells, 100% maximal acetylcholine response; activation, % at 3 µM; actives 0.19% (n = 360,000); AID 624037;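 active = activation above the run's mean over test compounds plus 3 SD, cut at about 23% in these data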;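 note: signal is peak over basal fluorescence ratio across the kinetic read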
CHRM4 agonist: CHRM4 agonism in calcium assay. P08173. CHO-K1 hM4/Gqi5, Fluo-8 calcium fluorescence; vehicle 0%, full acetylcholine response 100%. activation, % at 3 µM. actives 0.14% (n = 360,000);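 active = activation above the run mean over all test wells plus 3 SD, cut at about 32% in these data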;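 note: peak over basal fluorescence ratio per well then scaled between controls; 0% = DMSO wells and 100% = acetylcholine at EC100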
M4 antag: antagonists of human muscarinic M4 receptor (CHRM4); AID 624125; actives 0.73% (n = 360,000); CHO-hM4 cells, ACh EC80, Fluo-8 calcium fluorescence; inhibition, % at 3 µM;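 active = inhibition above its plate's cutoff, the mean inhibition of sample wells plus 3 SD, cut at about 27% in these data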;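 note: 0% = acetylcholine EC80 with DMSO and 100% = DMSO without agonist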
An asterisk follows results filed as active. In the library only some 1.9% were active in any assay of this set; here they are far more common.

SMILES	CHRM4 PAM	CHRM5 PAM	M5 antag	CHRM5 agonist	CHRM4 agonist	M4 antag
CC(=O)C1CCC2C3CCC4CC(O)CCC4(C)C3C(=O)CC12C (centres undefined)	5	1	5	-2	2	-1
O=c1[nH]c2ccccc2n1C1CCN(Cc2ccc(-c3nc4ccc(F)cc4nc3-c3ccccc3)cc2)CC1	-1	-13	13	7	3	2
O=C(NCNC(=O)NC1C(=O)NC(=O)N1CO)NC1C(=O)NC(=O)N1CO (centres undefined)	-2	-2	3	0	0	0
COc1ccc(C(=O)C2CCCN(C3CSCCSC3)C2)cc1OC (centres undefined)	-27	-16	9	-19	2	39*
C/C(=N\Nc1cccc2ccccc12)c1c(O)n(Cc2ccccc2)c(=O)[nH]c1=O	4	-5	-2	0	2	-5
COc1ccc(C(=O)C2CCCN(Cc3cnc(C)s3)C2)cc1OC (centres undefined)	-11	-3	-3	-10	1	5
O=C(CCCN1CCC2(CC1)C(=O)NCN2c1ccccc1)c1ccc(F)cc1	-20	-21	96*	81*	135*	99*
CCC(c1nnnn1Cc1ccccc1)N1CCC(n2c(=O)[nH]c3ccccc32)CC1 (centres undefined)	-12	-15	14	9	23	27*
Cc1ccc2nc(-c3ccc(CN4CCC(n5c(=O)[nH]c6ccccc65)CC4)cc3)c(-c3ccccc3)nc2c1	-5	-16	11	27*	12	11
CC(C)N1C(=O)CCC1C(=O)N1CCC2(CC1)OCCO2 (centres undefined)	-1	-4	-4	0	-1	13
CCCCn1nnnc1C(CCc1ccccc1)N1CCC(n2c(=O)[nH]c3ccccc32)CC1 (centres undefined)	-5	-12	3	6	22	3
CCOc1cc2c(cc1OCC)-n1cccc1C(c1cccc(OCC)c1O)NC2 (centres undefined)	-2	1	2	1	2	-1
CC1CC(OC(=O)c2ccccc2)(c2ccccc2)C(C)CN1C (centres undefined)	-9	-3	7	-15	2	-8
COc1cccc(CNC2CN3CCC2CC3)c1OC (centres undefined)	-11	-24	60*	-6	2	25
O=C(O)C1(Br)CC12c1ccccc1-c1ccccc12 (centres undefined)	0	6	0	4	0	1
N#CC(C#N)=NNc1ccc(-n2ccc(C(F)(F)F)n2)cc1	-3	-21	30*	14	16	8
COc1ccc(C2C(C(=O)N3CCC4(CC3)OCCO4)CC(=O)N2c2ccc(OC)cc2)cc1 (centres undefined)	-5	-4	1	-1	1	-4
CC(=O)Nc1ccc(OC(=O)N2CCCCC2)cc1	8	1	-4	-2	0	-1
O=C(c1ccc2c(c1)OCO2)C1CCCN(CC2CCCCC2)C1 (centres undefined)	-24	-11	8	-11	0	41*
C[Se]C[C@@H](N)C(=O)O	-6	-2	3	0	1	10
CC(CC(C#N)(c1ccccc1)c1ccccc1)N(C)C (centres undefined)	-17	-23	99*	-6	1	91*
CCC(C#N)(CC)P(=S)(c1ccccc1)c1ccccc1	-11	-11	2	-6	-2	-1
OC(Cn1c2ccccc2c2ccccc21)C[n+]1cccc2ccccc21 (centres undefined)	-27	-22	58*	-13	0	40*
CCCC[n+]1cc(/N=C(\[O-])OC)on1	1	36*	-2	-2	1	4
CC(=NCc1ccc2c(c1)OCO2)c1c(O)n(-c2ccccc2)c(=O)[nH]c1=O	7	-1	9	2	1	1
SMILES	CHRM4 PAM	CHRM5 PAM	M5 antag	CHRM5 agonist	CHRM4 agonist	M4 antag
O=C(c1ccc(Cl)cc1)C1CCCN(C2CCSCC2)C1 (centres undefined)	-19	-17	27*	-10	2	37*
c1ccc2c(CN3CCCCCCC3)c[nH]c2c1	-22	-4	6	-4	0	32*
CCCCn1nnnc1C(C1CC1)N1CCC2(CC1)C(=O)NCN2c1ccccc1 (centres undefined)	-7	-4	5	0	6	-6
O=c1[nH]c2ccccc2n1C1CCN(Cc2ccc(-c3nc4ccccc4nc3-c3ccccc3)cc2)CC1	3	-22	26	32*	14	6
COc1ccc2nc(-c3ccc(CN4CCC(n5c(=O)[nH]c6ccccc65)CC4)cc3)c(-c3ccccc3)nc2c1	-9	-20	18	21	10	12
O=C(c1cc(F)ccc1F)C1CCCN(CCCc2ccccc2)C1 (centres undefined)	-17	-17	12	-9	0	32*
Cc1ccccc1NC(=S)NC(NC(=O)CF)C(Cl)(Cl)Cl (centres undefined)	-7	-6	-2	0	2	-1
O=C1OC(c2ccc(Br)cc2)=N/C1=C\N1CC2CC(C1)c1cccc(=O)n1C2 (centres undefined)	-6	4	-1	-12	0	5
N[C@@H](CCl)C(=O)O	-16	-8	7	2	1	51*
CC(=O)N1N=C2C3CCN(CC3)C2C1c1ccc(F)cc1 (centres undefined)	-4	3	5	-1	1	6
COC(=O)C1=C(c2c(C)noc2C)C[C@@H]2CC[C@H]1N2C(=O)N1CCC(O)CC1	-1	9	8	1	1	9
O=C(Oc1ccc([N+](=O)[O-])cc1)N1CCC(N2CCCCC2)CC1	-17	-4	4	-8	0	56*
CCc1nc2ccc(Br)cc2c(=O)n1-c1ccccc1C(F)(F)F	-2	-3	-1	-7	1	5
O=C1OC(c2ccc(Cl)cc2)=N/C1=C\N1CC2CC(C1)c1cccc(=O)n1C2 (centres undefined)	15	22*	-9	-5	1	-5
COC(=O)C1=C(c2cccc(C#N)c2)C[C@@H]2CC[C@H]1N2C(=O)N1CCC(O)CC1	5	3	11	-2	1	-2
C[N+](C)(C)c1ccccc1	1	-17	-1	52*	2	-6
CCCc1nc2ccc(Br)cc2c(=O)n1-c1ccc([N+](=O)[O-])c(C(F)(F)F)c1	-12	-14	27*	2	7	17
